This is a sample that favours compounds with a hit; in the whole collection about 2.2% have one here.
M1 antag: human M1 muscarinic receptor antagonists, primary screen, CHO-K1 cells, Fluo-8 calcium fluorescence, 1536-well; Muscarinic acetylcholine receptor M1 (Homo sapiens), P11229; CHO-K1 hM1, ACh EC80 antagonist; inhibition, % at 3 µM; actives 1.3% (n = 360,000);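 active = percent inhibition above its own plate's cutoff, namely the mean of that plate's compound wells plus 3 SD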;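 also: peak over basal fluorescence ratio during 140 s after agonist addition; 0% = ACh EC80 plus DMSO and 100% = DMSO alone without agonist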
Target sequence (P11229 whole entry, looked up): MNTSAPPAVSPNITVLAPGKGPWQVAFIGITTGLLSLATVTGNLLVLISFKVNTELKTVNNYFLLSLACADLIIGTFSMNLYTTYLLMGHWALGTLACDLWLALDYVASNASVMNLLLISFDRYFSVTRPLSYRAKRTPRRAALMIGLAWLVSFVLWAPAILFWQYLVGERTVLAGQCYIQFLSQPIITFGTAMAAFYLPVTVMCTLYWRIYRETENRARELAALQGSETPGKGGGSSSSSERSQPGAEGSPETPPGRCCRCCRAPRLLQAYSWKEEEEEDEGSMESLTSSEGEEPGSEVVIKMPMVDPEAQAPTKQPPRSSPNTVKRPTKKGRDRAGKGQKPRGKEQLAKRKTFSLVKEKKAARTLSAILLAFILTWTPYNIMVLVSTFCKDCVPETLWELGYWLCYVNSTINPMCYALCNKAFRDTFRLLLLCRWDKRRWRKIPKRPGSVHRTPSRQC
CHRM1 PAM: human M1 muscarinic receptor positive allosteric modulators, primary screen, CHO-K1 cells, Fluo-8 calcium fluorescence, 1536-well. Muscarinic acetylcholine receptor M1 (Homo sapiens), P11229. AID 588819, 2011. actives 0.088% (n = 360,000). activation, % at 3 µM. CHO-K1 hM1, ACh EC20; 0% = ACh EC20, 100% = maximal ACh; in the data active = activation above about 19%, passing the limit was not always enough
CHRM5 antagonist: human M5 muscarinic receptor antagonists, primary screen, CHO cells, Fluo-8 calcium fluorescence | actives 0.59% (n = 360,000) | inhibition, % at 3 µM | AID 624040, 2012 | CHO-hM5 cells, ACh EC80;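 active = inhibition above a per-plate cutoff, the mean of that plate's test compounds plus 3 SD, cut at about 27% in these data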;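 also: 0% = acetylcholine EC80 with DMSO and 100% = DMSO without agonist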
CHRM5 PAM: human M5 muscarinic receptor positive allosteric modulators, primary screen, CHO-K1 cells, Fluo-8 calcium fluorescence; Muscarinic acetylcholine receptor M5 (Homo sapiens), P08912; AID 624038, 2012; actives 0.3% (n = 360,000); CHO-K1 hM5, ACh EC20 PAM; 0% = ACh EC20, 100% = ACh EC100; activation, % at 3 µM;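 active = activation above the run cutoff, the mean activation of all test compounds plus 3 SD, cut at about 18% in these data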
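Assay system: CHO-K1 hM5 cells. Also added: acetylcholine at EC20 concentration, added after compound. Dosing: 3 µM, single dose. Times: compound preincubation 140 s before EC20 acetylcholine addition. Signal: Fluo-8 calcium fluorescence. Measure: % activation relative to EC20 and EC100 ACh responses. Repeats: singlicate, one well per test compound.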
M5 ag: human M5 muscarinic receptor agonists, primary screen, CHO-K1 cells, Fluo-8 calcium fluorescence; Muscarinic acetylcholine receptor M5 (Homo sapiens), P08912; CHO-K1 hM5 cells; 0% DMSO wells, 100% maximal acetylcholine response; activation, % at 3 µM; actives 0.19% (n = 360,000);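 active = activation above the run's mean over test compounds plus 3 SD, cut at about 23% in these data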;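 also: signal is peak over basal fluorescence ratio across the kinetic read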
M1 ag: human M1 muscarinic receptor agonists, primary screen, Fluo-8 calcium fluorescence, CHO-K1 cells, HTS; CHO-K1 hM1, agonist mode; 0% DMSO, 100% acetylcholine EC100; actives 0.33% (n = 360,000); Muscarinic acetylcholine receptor M1 (Homo sapiens), P11229; activation, % at 3 µM;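 active = activation above the run's mean compound activation plus 3 SD, cut at about 16% in these data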;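 also: peak over basal fluorescence ratio within a 140 s kinetic read after compound addition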
An asterisk follows results filed as active.

SMILES | M1 antag | CHRM1 PAM | CHRM5 antagonist | CHRM5 PAM | M5 ag | M1 ag
CC(C)(C)NC(=O)CSc1nc2ccc(NC(=O)CSc3nnnn3Cc3ccccc3)cc2s1 | 19* | -8 | 7 | -20 | 2 | 3
COc1ccc(S(C)(=O)=O)cc1S(C)(=O)=O | -12 | 18 | -5 | 5 | 2 | 4
O=S(=O)(c1ccc(Cl)cc1)N1CCN(C2CCN(Cc3ccccc3)CC2)CC1 | 37* | -18 | -6 | -44 | -13 | -4
CN(Cc1ccc(OC(F)F)cc1)C(=O)c1cccc(S(=O)(=O)N2CCN(c3ccccc3)CC2)c1 | 46* | -20 | 29* | -45 | 4 | 0
CCN1C[C@@H]2[C@@H]3C(=O)N(Cc4ccccc4)C(=O)[C@@H]3[C@](C)(C1=O)N2C(=O)c1ccc(F)cc1 | -4 | -1 | -2 | 10 | 4 | -3
Nn1c(SCC(=O)Nc2c(Cl)cccc2Cl)nncc1=O | 4 | 6 | 6 | 2 | 2 | 0
CCC(C)NCCOCCOc1ccc(Cl)cc1Br (configuration not stated) | 42* | -22 | 7 | 1 | -13 | -7
CCn1c(SCc2ccc(C(=O)Nc3cc(C)cc(C)c3)cc2)nnc1-c1ccncc1 | 31* | -8 | 22 | -21 | 2 | 3
COC(=O)CSc1snnc1-c1ccc(Cl)cc1Cl | 8 | -2 | -2 | -3 | -8 | -5
COc1ccc(Cl)cc1NC(=O)c1ccco1 | -16 | 12 | -6 | 11 | -8 | -4
CCOC(=O)C1(CCOc2ccccc2)CCN(C(=O)CCSC)CC1 | 0 | 4 | 12 | -8 | 0 | 0
COc1cccc(C(=O)NC2CC(C)(C)Cc3c2cnn3-c2cccc(F)c2)c1OC (configuration not stated) | 7 | -2 | 28* | -10 | -4 | -4
O=C(CN1CCN(S(=O)(=O)c2ccccc2)CC1)Nc1ccccc1C(=O)NC1CC1 | 13 | -6 | 4 | -19 | 4 | -4
COc1ccc(NC(=O)/C(C#N)=C\c2ccc(N3CCOCC3)o2)cc1 | 31* | -36 | 39* | -23 | 120* | 69*
Cc1ccc(C(=O)NS(=O)(=O)c2ccc(N=NN(C)C)cc2)cc1 | -9 | 8 | 0 | -12 | -8 | -4
CSCCC(NS(=O)(=O)c1ccccc1F)C(=O)NCc1cccnc1 (configuration not stated) | 2 | -1 | 6 | 2 | 2 | -2
O=S(=O)(c1ccc2ccccc2c1)N1CCN(c2ccc(O)cc2)CC1 | 2 | 1 | 9 | -7 | 2 | 0
Cc1cccc(NC(=O)c2nc[nH]c2C(=O)NCCCCCNC(=O)OC(C)(C)C)c1 | -20 | 10 | 8 | 5 | 2 | -3
CCN(c1ccc(NC(=O)COC(=O)C2CCN(c3ccc(C(F)(F)F)cn3)CC2)cc1)C(C)C | 35* | -20 | 13 | -8 | -2 | -8
NS(=O)(=O)c1ccc(CCNC(=O)c2ccc3c(c2)N(Cc2ccccc2)CCS3)cc1 | 37* | -14 | 31* | -18 | -4 | 0
CCOC(=O)c1ccc(NC(=O)C2CCN(S(=O)(=O)c3ccccc3)CC2)cc1 | -20 | 11 | -4 | 0 | 1 | 3
Cc1c(N2C(=O)/C(=C/C3CC=CCC3)SC2=S)c(=O)n(-c2ccccc2)n1C (configuration not stated) | 73* | -24 | 9 | -10 | -18 | -9
O=C(NC(=S)NNC(=O)c1ccco1)c1ccc(Br)cc1 | -4 | 2 | 19 | 1 | 0 | 25*
CCN(CC)CCn1c(NS(=O)(=O)c2ccc(Cl)cc2)nc2ccccc21 | 3 | -8 | -2 | 3 | -7 | -11
C=CCNC(=O)CN1C2CCCC1CC(NC(=O)c1ccccc1C)C2 (configuration not stated) | -12 | 2 | 0 | 0 | -1 | -4
SMILES | M1 antag | CHRM1 PAM | CHRM5 antagonist | CHRM5 PAM | M5 ag | M1 ag
CCOC(=O)c1ccc(NC(=S)NCC(O)c2ccccc2)cc1 (configuration not stated) | 34* | -14 | 38* | -20 | 8 | -3
CCCCNC(=O)Cn1c(=O)c2c(ncn2CCC(C)C)n(Cc2ccccc2)c1=O | -2 | 3 | 2 | -2 | 0 | -8
CCOC(=O)N1CCN(c2ncnc3c2[nH]c2ccc(F)cc23)CC1 | 28* | -15 | 1 | -37 | -1 | 3
COc1ccc(OC)c(Nc2nc3nonc3nc2N2CCCC(C)C2)c1 (configuration not stated) | -7 | 12 | -3 | 3 | 1 | -5
Cc1c(Cl)cccc1NC(=S)N(CCCN1CCOCC1)Cc1cccs1 | 82* | -24 | 3 | -17 | -5 | -9
COc1cc(/C=C2\S/C(=N/S(=O)(=O)Cc3ccccc3)NC2=O)c([N+](=O)[O-])cc1OC | -19 | 14 | 10 | -8 | 1 | 0
O=C(CCCN1CCC(c2ccccc2)C1)c1ccc2c(c1)OCCO2 (configuration not stated) | 35* | -26 | 11 | -9 | -5 | -8
Cc1ccc(NC(=O)Nc2ccccc2)cc1[N+](=O)[O-] | 15 | -8 | 16 | -21 | 10 | 3
CC(=O)NCCNc1nc2cc(-c3ccc(C(=O)N4CCN(C)CC4)cc3)sc2c(=O)n1C | -6 | -2 | -10 | -1 | 0 | -2
CC(NC(=O)c1cc(COc2ccc3ncccc3c2)on1)c1ccc(F)cc1 (configuration not stated) | 34* | -12 | 36* | -31 | -1 | 3
